Source: ChEMBL document CHEMBL1128580, “Synthesis and antibacterial activity of some novel 1-substituted 1,4-dihydro-4-oxo-7-pyridinyl-3-quinolinecarboxylic acids. Potent antistaphylococcal agents” (1995)
≈ marks a conversion by molar mass, not a printed value.

How the values were obtained:
Format in all cases: functional
[1] = system: Staphylococcus aureus; assay: Minimum Inhibitory concentration measured against Staphylococcus aureus ATCC 29213
Procedure, shortened: (§1)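 Broth microdilution on cultures kept as frozen stock, grown in Mueller Hinton II medium for 18–24 h at 37 °C. Suspension adjusted to absorbance 0.1 at 650 nm and diluted 1:10 in medium to give the inoculum. Final density 10⁵ cells/mL; plates incubated 24 h at 37 °C.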

[2] = system: Bacteroides fragilis; assay: Minimum Inhibitory concentration measured against Bacteroides fragilis ATCC 25285
Procedure, shortened: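 Anaerobic broth microdilution. Grown in brain heart infusion broth with 5 µg/mL hemin and 0.5 µg/mL vitamin K for 48 h at 37 °C under 5% CO₂, 10% H₂, 85% N₂. Adjusted to absorbance 0.1 at 650 nm and diluted 1:10. Final 10⁵ cells/mL; plates incubated anaerobically for 48 h at 37 °C.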

[3] = system: Enterococcus faecalis; assay: Minimum Inhibitory concentration measured against Streptococcus faecalis ATCC 29212; procedure, shortened: as §1
[4] = system: Pseudomonas aeruginosa; assay: Minimum Inhibitory concentration measured against Pseudomonas aeruginosa ATCC 27853; procedure, shortened: as §1
[5] = system: Escherichia coli; assay: Minimum Inhibitory concentration measured against Escherichia coli ATCC 1-25922; procedure, shortened: as §1
[6] = system: Streptococcus pyogenes; assay: Minimum Inhibitory concentration measured against Streptococcus pyogenes ATCC 6301
Procedure, shortened: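 ATCC 6301 was grown in brain heart infusion broth with 10% heat-inactivated horse serum for 18–24 h at 37 °C. Suspension brought to absorbance 0.1 at 650 nm, then diluted 1:10 in the same medium. Broth microdilution at a final 10⁵ cells/mL, incubated 24 h at 37 °C.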

Structure (SMILES)	MIC [1]	MIC [2]	MIC [3]	MIC [4]	MIC [5]	MIC [6]
Cc1cc(-c2ccc3c(=O)c(C(=O)O)cn(C4CC4)c3c2)cc(C)n1	0.06 µg/mL (≈ 0.179 µM)	> 4 µg/mL	0.5 µg/mL (≈ 1.5 µM)	> 4 µg/mL	0.25 µg/mL (≈ 0.748 µM)	0.5 µg/mL (≈ 1.5 µM)
CCc1cc(-c2cc3c(cc2F)c(=O)c(C(=O)O)cn3C2CC2)ccn1	0.03 µg/mL (≈ 0.0851 µM)	1 µg/mL (≈ 2.84 µM)	0.25 µg/mL (≈ 0.709 µM)	4 µg/mL (≈ 11.4 µM)	0.125 µg/mL (≈ 0.355 µM)	0.25 µg/mL (≈ 0.709 µM)
O=C(O)c1cn(C2CC2)c2cc(-c3ccncc3)c(F)cc2c1=O	0.06 µg/mL (≈ 0.185 µM)	1 µg/mL (≈ 3.08 µM)	0.5 µg/mL (≈ 1.54 µM)	2 µg/mL (≈ 6.17 µM)	0.03 µg/mL (≈ 0.0925 µM)	0.25 µg/mL (≈ 0.771 µM)
CCn1cc(C(=O)O)c(=O)c2cc(F)c(-c3ccncc3)cc21	0.25 µg/mL (≈ 0.801 µM)	16 µg/mL (≈ 51.2 µM)	1 µg/mL (≈ 3.2 µM)	2 µg/mL (≈ 6.4 µM)	0.125 µg/mL (≈ 0.4 µM)	2 µg/mL (≈ 6.4 µM)
Cc1cc(-c2cc3c(cc2F)c(=O)c(C(=O)O)cn3C2CC2)cc(CN(C)C)n1	0.06 µg/mL (≈ 0.152 µM)	2 µg/mL (≈ 5.06 µM)	0.5 µg/mL (≈ 1.26 µM)	8 µg/mL (≈ 20.2 µM)	0.06 µg/mL (≈ 0.152 µM)	0.5 µg/mL (≈ 1.26 µM)
Cc1cc(-c2cc3c(cc2F)c(=O)c(C(=O)O)cn3C(C)(C)C)cc(C)n1	0.03 µg/mL (≈ 0.0814 µM)	1 µg/mL (≈ 2.71 µM)	0.25 µg/mL (≈ 0.679 µM)	> 4 µg/mL	0.25 µg/mL (≈ 0.679 µM)	0.125 µg/mL (≈ 0.339 µM)
Cc1cc(-c2cc3c(cc2F)c(=O)c(C(=O)O)cn3C2CC2)cc(C)n1	0.008 µg/mL (≈ 0.0227 µM)	0.5 µg/mL (≈ 1.42 µM)	0.06 µg/mL (≈ 0.17 µM)	2 µg/mL (≈ 5.68 µM)	0.03 µg/mL (≈ 0.0851 µM)	0.03 µg/mL (≈ 0.0851 µM)
Cc1cc(-c2cc3c(cc2F)c(=O)c(C(=O)O)cn3C2CC2)ccn1	0.016 µg/mL (≈ 0.0473 µM)	0.5 µg/mL (≈ 1.48 µM)	0.06 µg/mL (≈ 0.177 µM)	2 µg/mL (≈ 5.91 µM)	0.03 µg/mL (≈ 0.0887 µM)	0.06 µg/mL (≈ 0.177 µM)
COCc1cc(-c2cc3c(cc2F)c(=O)c(C(=O)O)cn3C2CC2)cc(C)n1	0.03 µg/mL (≈ 0.0785 µM)	1 µg/mL (≈ 2.62 µM)	0.125 µg/mL (≈ 0.327 µM)	8 µg/mL (≈ 20.9 µM)	0.25 µg/mL (≈ 0.654 µM)	0.125 µg/mL (≈ 0.327 µM)
Cc1cc(-c2nc3c(cc2F)c(=O)c(C(=O)O)cn3C2CC2)cc(C)n1	0.03 µg/mL (≈ 0.0849 µM)	2 µg/mL (≈ 5.66 µM)	0.125 µg/mL (≈ 0.354 µM)	8 µg/mL (≈ 22.6 µM)	0.125 µg/mL (≈ 0.354 µM)	0.25 µg/mL (≈ 0.708 µM)
O=C(O)c1cn(C2CC2)c2cc(-c3cccnc3)c(F)cc2c1=O	0.016 µg/mL (≈ 0.0493 µM)	0.5 µg/mL (≈ 1.54 µM)	0.25 µg/mL (≈ 0.771 µM)	1 µg/mL (≈ 3.08 µM)	0.008 µg/mL (≈ 0.0247 µM)	0.125 µg/mL (≈ 0.385 µM)
CNCc1cc(-c2cc3c(cc2F)c(=O)c(C(=O)O)cn3C2CC2)cc(C)n1	0.125 µg/mL (≈ 0.328 µM)	2 µg/mL (≈ 5.24 µM)	0.2 µg/mL (≈ 0.524 µM)	1 µg/mL (≈ 2.62 µM)	0.016 µg/mL (≈ 0.0419 µM)	0.25 µg/mL (≈ 0.655 µM)
CNn1cc(C(=O)O)c(=O)c2cc(F)c(-c3cc(C)nc(C)c3)cc21	0.06 µg/mL (≈ 0.176 µM)	> 4 µg/mL	0.5 µg/mL (≈ 1.46 µM)	> 4 µg/mL	0.25 µg/mL (≈ 0.732 µM)	1 µg/mL (≈ 2.93 µM)
Cc1cc(-c2ccc3c(=O)c(C(=O)O)cn(C4CC4)c3c2F)cc(C)n1	0.008 µg/mL (≈ 0.0227 µM)				0.06 µg/mL (≈ 0.17 µM)	
Cc1cc(-c2c(F)c(F)c3c(=O)c(C(=O)O)cn(C4CC4)c3c2F)cc(C)n1	0.008 µg/mL (≈ 0.0206 µM)	0.5 µg/mL (≈ 1.29 µM)	0.06 µg/mL (≈ 0.155 µM)	8 µg/mL (≈ 20.6 µM)	0.13 µg/mL (≈ 0.335 µM)	0.03 µg/mL (≈ 0.0773 µM)
CCn1cc(C(=O)O)c(=O)c2cc(F)c(-c3cc(C)nc(C)c3)cc21	0.03 µg/mL (≈ 0.0881 µM)	2 µg/mL (≈ 5.88 µM)	0.25 µg/mL (≈ 0.735 µM)	4 µg/mL (≈ 11.8 µM)	0.06 µg/mL (≈ 0.176 µM)	0.25 µg/mL (≈ 0.735 µM)
Cc1ccc(-c2cc3c(cc2F)c(=O)c(C(=O)O)cn3C2CC2)c(C)n1	1 µg/mL (≈ 2.84 µM)	4 µg/mL (≈ 11.4 µM)	4 µg/mL (≈ 11.4 µM)	> 16 µg/mL	0.5 µg/mL (≈ 1.42 µM)	8 µg/mL (≈ 22.7 µM)
Cc1cc(-c2cc3c(cc2F)c(=O)c(C(=O)O)cn3C2CC2)c(C)c(C)n1	0.06 µg/mL (≈ 0.164 µM)	4 µg/mL (≈ 10.9 µM)	0.5 µg/mL (≈ 1.36 µM)	8 µg/mL (≈ 21.8 µM)	0.125 µg/mL (≈ 0.341 µM)	0.25 µg/mL (≈ 0.682 µM)
Cc1cc(-c2cc3c(cc2F)c(=O)c(C(=O)O)cn3C2CC2)cc(CO)n1	0.03 µg/mL (≈ 0.0814 µM)	1 µg/mL (≈ 2.71 µM)	0.125 µg/mL (≈ 0.339 µM)	4 µg/mL (≈ 10.9 µM)	0.06 µg/mL (≈ 0.163 µM)	0.06 µg/mL (≈ 0.163 µM)
Cc1ccc(-c2cc3c(cc2F)c(=O)c(C(=O)O)cn3C2CC2)cn1	0.03 µg/mL (≈ 0.0887 µM)	0.25 µg/mL (≈ 0.739 µM)	0.25 µg/mL (≈ 0.739 µM)	2 µg/mL (≈ 5.91 µM)	0.03 µg/mL (≈ 0.0887 µM)	0.25 µg/mL (≈ 0.739 µM)
Cc1cc(-c2cc3c(cc2F)c(=O)c(C(=O)O)cn3-c2ccc(F)cc2)cc(C)n1	0.125 µg/mL (≈ 0.308 µM)	1 µg/mL (≈ 2.46 µM)	1 µg/mL (≈ 2.46 µM)	4 µg/mL (≈ 9.84 µM)	0.125 µg/mL (≈ 0.308 µM)	1 µg/mL (≈ 2.46 µM)
CCNCc1cc(-c2cc3c(cc2F)c(=O)c(C(=O)O)cn3C2CC2)cc(C)n1	0.5 µg/mL (≈ 1.26 µM)	8 µg/mL (≈ 20.2 µM)	2 µg/mL (≈ 5.06 µM)	8 µg/mL (≈ 20.2 µM)	0.06 µg/mL (≈ 0.152 µM)	0.5 µg/mL (≈ 1.26 µM)
Cc1cncc(-c2cc3c(cc2F)c(=O)c(C(=O)O)cn3C2CC2)c1	0.016 µg/mL (≈ 0.0473 µM)	0.25 µg/mL (≈ 0.739 µM)	0.125 µg/mL (≈ 0.369 µM)	2 µg/mL (≈ 5.91 µM)	0.06 µg/mL (≈ 0.177 µM)	0.06 µg/mL (≈ 0.177 µM)
O=C(O)c1cn(C2CC2)c2cc(N3CCNCC3)c(F)cc2c1=O [CIPROFLOXACIN]	0.25 µg/mL (≈ 0.754 µM)	2 µg/mL (≈ 6.04 µM)	0.5 µg/mL (≈ 1.51 µM)			0.25 µg/mL (≈ 0.754 µM)
CCn1cc(C(=O)O)c(=O)c2ccc(-c3cc(C)nc(C)c3)cc21 [DIMETHYLROSOXACIN]	0.25 µg/mL (≈ 0.776 µM)	16 µg/mL (≈ 49.6 µM)	1 µg/mL (≈ 3.1 µM)	2 µg/mL (≈ 6.2 µM)	0.25 µg/mL (≈ 0.776 µM)	32 µg/mL (≈ 99.3 µM)
CCn1cc(C(=O)O)c(=O)c2cc(F)c(N3CCNCC3)cc21 [NORFLOXACIN]	2 µg/mL (≈ 6.26 µM)	8 µg/mL (≈ 25.1 µM)	4 µg/mL (≈ 12.5 µM)	2 µg/mL (≈ 6.26 µM)	0.125 µg/mL (≈ 0.391 µM)	4 µg/mL (≈ 12.5 µM)
CCn1cc(C(=O)O)c(=O)c2ccc(-c3ccncc3)cc21 [ROSOXACIN]	0.5 µg/mL (≈ 1.7 µM)	8 µg/mL (≈ 27.2 µM)	16 µg/mL (≈ 54.4 µM)	16 µg/mL (≈ 54.4 µM)	0.125 µg/mL (≈ 0.425 µM)	16 µg/mL (≈ 54.4 µM)
Cc1cc(-c2c(F)cc3c(=O)c(C(=O)O)cn(C4CC4)c3c2F)cc(C)n1 [WIN-57294]	0.008 µg/mL (≈ 0.0216 µM)	0.125 µg/mL (≈ 0.338 µM)	0.06 µg/mL (≈ 0.162 µM)	4 µg/mL (≈ 10.8 µM)	0.06 µg/mL (≈ 0.162 µM)	0.016 µg/mL (≈ 0.0432 µM)
